Results taken from ChEMBL document CHEMBL1122109, “Monophenolic octahydrobenzo[f]quinolines: central dopamine- and serotonin-receptor stimulating activity” (1982).
Active and inactive are the calls of the source. No cut-off for these calls is given here.

Key:
[1] = species: Rattus norvegicus; assay: ED50 value was measured as dose required to produce a half-maximal reduction of Serotonin (5-HTP) accumulation in limbic area of reserpinized rat brain; I is Inactive, no significant effect at doses approximately 40 times the ED50 for Dopa accumulation; assay type: functional, organism-based
[2] = species: Rattus norvegicus; assay: Percent reduction of hemispheres in cortex was measured in the brain of reserpinized rats; I is Inactive, no significant effect at doses approximately 40 times the ED50 for Dopa accumulation; assay type: functional, organism-based
[3] = species: Rattus norvegicus; assay: ED50 value was measured as dose required to produce a half-maximal reduction of Dopa accumulation in limbic area of reserpinized rat brain.; assay type: functional
[4] = species: Rattus norvegicus; assay: ED50 value was measured as dose required to produce a half-maximal reduction of Serotonin (5-HTP) accumulation in striatum of reserpinized rat brain; I is Inactive, no significant effect at doses approximately 40 times the ED50 for Dopa accumulation; assay type: functional, organism-based
[5] = species: Rattus norvegicus; assay: ED50 value was measured as dose required to produce a half-maximal reduction of Dopa accumulation in the striatum of reserpinized rat brain.; assay type: functional
[6] = species: Rattus norvegicus; assay: Percent reduction of hemispheres in cortex was measured in the brain of reserpinized rats.*: No significant effect at doses approximately 40 times the ED50; I is Inactive, no significant effect at doses approximately 40 times the ED50 for Dopa ac cumulation; assay type: functional, organism-based
[7] = species: Rattus norvegicus; assay: Motor activity was measured in the reserpinized rats as counts/60 min.; assay type: functional
Outline: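 Male Sprague-Dawley rats (200-300 g) received reserpine 10 mg/kg ip 6 h before testing and DL-α-methyl-p-tyrosine methyl ester HCl 250 mg/kg ip 1 h before. Test drug was given sc in the neck: trans derivatives at 1 mg/kg (3100 nmol/kg), cis at 10 mg/kg (31000 nmol/kg), n = 4. Rats were placed singly in motility meters immediately and activity recorded for 60 min; means ± SEM.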

[8] = tested on: Rattus norvegicus; assay: ED50 value was measured as dose required to produce a half-maximal reduction of Serotonin (5-HTP) accumulation in striatum of reserpinized rat brain; I is Inactive at 2800 nmol/kg; assay type: functional, organism-based
[9] = species: Rattus norvegicus; assay: ED50 value was measured as dose required to produce a half-maximal reduction of Serotonin (5-HTP) accumulation in striatum of reserpinized rat brain; I is Inactive, no significant effect at doses approximately 10 times the ED50 for Dopa accumulation; assay type: functional, organism-based
[10] = tested on: Rattus norvegicus; assay: ED50 value was measured as dose required to produce a half-maximal reduction of Dopa accumulation in the striatum of reserpinized rat brain; I is Inactive at 2800 nmol/kg; assay type: functional, organism-based
[11] = tested on: Rattus norvegicus; assay: Percent reduction of hemispheres in cortex was measured in the brain of reserpinized rats; I is Inactive at 2800 nmol/kg; assay type: functional, organism-based
[12] = tested on: Rattus norvegicus; assay: ED50 value was measured as dose required to produce a half-maximal reduction of Dopa accumulation in limbic area of reserpinized rat brain; I is Inactive at 2800 nmol/kg; assay type: functional, organism-based
[13] = species: Rattus norvegicus; assay: ED50 value was measured as dose required to produce a half-maximal reduction of Serotonin (5-HTP) accumulation in limbic area of reserpinized rat brain; I is Inactive, no significant effect at doses approximately 10 times the ED50 for Dopa accumulation; assay type: functional, organism-based
[14] = tested on: Rattus norvegicus; assay: ED50 value was measured as dose required to produce a half-maximal reduction of Serotonin (5-HTP) accumulation in limbic area of reserpinized rat brain; I is Inactive at 2800 nmol/kg; assay type: functional, organism-based
[15] = species: Rattus norvegicus; assay: Percent reduction of hemispheres in cortex was measured in the brain of reserpinized rats; I is Inactive, no significant effect at doses approximately 10 times the ED50 for Dopa accumulation; assay type: functional, organism-based
[16] = tested on: Rattus norvegicus; assay: ED50 value was measured as dose required to produce a half-maximal reduction of Dopa accumulation in limbic area of reserpinized rat brain; Maximal reduction of Dopa could not be obtained. 40% reduction from control level at 12500 nmol/Kg; assay type: functional, organism-based
[17] = tested on: Rattus norvegicus; assay: ED50 value was measured as dose required to produce a half-maximal reduction of Serotonin (5-HTP) accumulation in limbic area of reserpinized rat brain; I is Inactive at 45000 nmol/kg; assay type: functional, organism-based
[18] = tested on: Rattus norvegicus; assay: Percent reduction of hemispheres in cortex was measured in the brain of reserpinized rats.*: No significant effect at doses approximately 40 times the ED50; IA is Inactive at 45000 nmol/kg; assay type: functional, organism-based
[19] = tested on: Rattus norvegicus; assay: ED50 value was measured as dose required to produce a half-maximal reduction of Serotonin (5-HTP) accumulation in striatum of reserpinized rat brain; I is Inactive at 45000 nmol/kg; assay type: functional, organism-based
[20] = tested on: Rattus norvegicus; assay: ED50 value was measured as dose required to produce a half-maximal reduction of Dopa accumulation in the striatum of reserpinized rat brain; Maximal reduction of Dopa could not be obtained. 60% reduction from control level at 12500 nmol/Kg; assay type: functional, organism-based
[21] = tested on: Rattus norvegicus; assay: ED50 value was measured as dose required to produce a half-maximal reduction of Serotonin (5-HTP) accumulation in striatum of reserpinized rat brain; I is Inactive at 11300 nmol/Kg; assay type: functional, organism-based
[22] = tested on: Rattus norvegicus; assay: ED50 value was measured as dose required to produce a half-maximal reduction of Serotonin (5-HTP) accumulation in limbic area of reserpinized rat brain; I is Inactive at 11300 nmol/Kg; assay type: functional, organism-based
[23] = tested on: Rattus norvegicus; assay: Percent reduction of hemispheres in cortex was measured in the brain of reserpinized rats; I is Inactive at 11300 nmol/Kg; assay type: functional, organism-based
[24] = species: Rattus norvegicus; assay: Percent reduction of hemispheres in cortex was measured in the brain of reserpinized rats.*: No significant effect at doses approximately 40 times the ED50; assay type: functional
[25] = species: Rattus norvegicus; assay: ED50 value was measured as dose required to produce a half-maximal reduction of Serotonin (5-HTP) accumulation in limbic area of reserpinized rat brain; assay type: functional
[26] = species: Rattus norvegicus; assay: ED50 value was measured as dose required to produce a half-maximal reduction of Serotonin (5-HTP) accumulation in striatum of reserpinized rat brain; assay type: functional
[27] = species: Rattus norvegicus; assay: ED50 value was measured as dose required to produce a half-maximal reduction of Dopa accumulation in the striatum of reserpinized rat brain; I is Inactive, no significant effect at doses approximately 10 times the ED50 for Dopa accumulation; assay type: functional, organism-based
[28] = species: Rattus norvegicus; assay: ED50 value was measured as dose required to produce a half-maximal reduction of Dopa accumulation in limbic area of reserpinized rat brain; I is Inactive, no significant effect at doses approximately 10 times the ED50 for Dopa accumulation; assay type: functional, organism-based
[29] = tested on: Rattus norvegicus; assay: ED50 value was measured as dose required to produce a half-maximal reduction of Dopa accumulation in limbic area of reserpinized rat brain; I is Inactive at 500 nmol/kg; assay type: functional, organism-based
[30] = tested on: Rattus norvegicus; assay: ED50 value was measured as dose required to produce a half-maximal reduction of Dopa accumulation in the striatum of reserpinized rat brain; I is Inactive at 500 nmol/kg; assay type: functional, organism-based
[31] = species: Rattus norvegicus; assay: ED50 value was measured as dose required to produce a half-maximal reduction of Dopa accumulation in the striatum of reserpinized rat brain; I is Inactive, no significant effect at doses approximately 40 times the ED50 for Dopa accumulation; assay type: functional, organism-based
[32] = species: Rattus norvegicus; assay: ED50 value was measured as dose required to produce a half-maximal reduction of Dopa accumulation in limbic area of reserpinized rat brain; I is Inactive, no significant effect at doses approximately 40 times the ED50 for Dopa accumulation; assay type: functional, organism-based
[33] = species: Rattus norvegicus; assay: ED50 for 5-HTP in cortex hemispheres was measured in the brain of reserpinized rats.
[34] = Rattus norvegicus, Brain, read-out: ED50
[35] = Rattus norvegicus, Striatum, read-out: ED50

SMILES | ED50 [1] | Hemispheres reduction [2] | ED50 [3, 34] [µmol/kg] | ED50 [4] | ED50 [5, 35] [µmol/kg] | Motor activity [7] | other results
CCCN1CCCC(c2cccc(O)c2)C1 (configuration not stated) | inactive | inactive | 3.6 | inactive | 3.6 | – | –
CCCN(CCC)C1CCc2ccc(O)cc2C1 (configuration not stated) | inactive | inactive | 0.027 | inactive | 0.03 | – | –
CCCN(CCC)[C@@H]1CCc2ccc(O)cc2C1 | – | – | 0.18 | – | 0.17 | – | –
CCCCN1CCCC2c3cccc(O)c3CCC21 (configuration not stated) | inactive | – | 0.08 | inactive | 0.07 | 418 | Hemispheres reduction [6]: inactive
CCCN1CCCC2c3ccc(O)cc3CCC21 (configuration not stated) | – | – | 0.54 | – | 0.53 | 179 | ED50 [8]: inactive; ED50 [9]: inactive; ED50 [10]: inactive; Hemispheres reduction [11]: inactive; ED50 [12]: inactive; ED50 [13]: inactive; ED50 [14]: inactive; Hemispheres reduction [15]: inactive
CCCN1CCCC2c3cccc(O)c3CCC21 (stereo in doubt; 6) [listing 1 of 2 here] | – | – | – | – | – | 17 | –
CCCN1CCCC2c3cccc(O)c3CCC21 (stereo in doubt; 6) [listing 2 of 2 here] | – | – | – | – | – | – | ED50 [16]: Weak activity; ED50 [17]: inactive; Hemispheres reduction [18]: inactive; ED50 [19]: inactive; ED50 [20]: Weak activity
CCCN1CCCC2c3cccc(O)c3CCC21 (stereo in doubt; 7) [listing 1 of 2 here] | – | – | 0.13 | – | 0.13 | 327 | –
CCCN1CCCC2c3cccc(O)c3CCC21 (stereo in doubt; 7) [listing 2 of 2 here] | inactive | inactive | – | inactive | – | – | –
CCCN1CCCC2c3cc(O)ccc3CCC21 (stereo in doubt; 8) [listing 1 of 2 here] | – | – | – | – | – | – | ED50 [3]: 2000 nM/kg; ED50 [5]: 3400 nM/kg
CCCN1CCCC2c3cc(O)ccc3CCC21 (stereo in doubt; 8) [listing 2 of 2 here] | – | – | – | – | – | – | ED50 [21]: inactive; ED50 [22]: inactive; Hemispheres reduction [23]: inactive
CCCN1CCCC2c3cc(O)ccc3CCC21 (stereo in doubt; 9) [listing 1 of 2 here] | – | – | – | – | – | 365 | ED50 [3]: 8 nM/kg; ED50 [5]: 12 nM/kg
CCCN1CCCC2c3cc(O)ccc3CCC21 (stereo in doubt; 9) [listing 2 of 2 here] | inactive | inactive | – | inactive | – | – | –
CCCN1CCCC2c3c(O)cccc3CCC21 (stereo in doubt; 17) [listing 1 of 2 here] | – | – | – | – | – | – | Hemispheres reduction [24]: 4500; ED50 [25]: 3400 nM/kg; ED50 [26]: 3400 nM/kg
CCCN1CCCC2c3c(O)cccc3CCC21 (stereo in doubt; 17) [listing 2 of 2 here] | – | – | – | – | – | – | ED50 [27]: inactive; ED50 [28]: inactive
CCCN1CCCC2c3c(O)cccc3CCC21 (stereo in doubt; 18) [listing 1 of 2 here] | – | – | – | – | – | – | Hemispheres reduction [24]: 160; ED50 [25]: 230 nM/kg; ED50 [26]: 180 nM/kg
CCCN1CCCC2c3c(O)cccc3CCC21 (stereo in doubt; 18) [listing 2 of 2 here] | – | – | – | – | – | – | ED50 [29]: inactive; ED50 [30]: inactive
CCCN(CCC)C1CCc2c(O)cccc2C1 (configuration not stated) [5-OH-DPAT] | inactive | inactive | 0.011 | inactive | 0.009 | 688 | –
CCCN(CCC)C1CCc2cccc(O)c2C1 (configuration not stated) [8-OH-DPAT] | – | – | – | – | – | – | ED50 [31]: inactive; ED50 [32]: inactive; ED50 [25, 34]: 0.048 µmol/kg; ED50 [26, 35]: 0.045 µmol/kg; ED50 [33]: 68 nmol/kg
CN1CCc2cccc3c2[C@H]1Cc1ccc(O)c(O)c1-3 [APOMORPHINE] | – | inactive | 0.19 | – | 0.22 | 624 | –
